# Reference: ChEMBL document CHEMBL1142898, “Synthesis and biological evaluation of benzoic acid derivatives as potent, orally active VLA-4 antagonists” (Bioorg Med Chem, 2007)
# What was measured:
# [1] = in vivo; conditions: BALB/c, mouse, serum, 10 mg/kg
# [2] = physchem; conditions: octanol/water
# [3] = in vivo; conditions: BALB/c, mouse, serum, 50 mg/kg
# [4] = test system: Mus musculus; assay: AUC in BALB/c mouse at 20 mg/kg, po normalized to 10 mg/kg; assay type: ADME, organism-based, Plasma; conditions: in vivo
# [5] = test system: Mus musculus; assay: Cmax in BALB/c mouse at 20 mg/kg, po normalized to 10 mg/kg after 15 mins; assay type: ADME, organism-based; design: dose 20 mg/kg, route oral; conditions: in vivo
# [6] = AUC in Sprague-Dawley rat 10 mg/kg, po; assay type: ADME, organism-based; design: dose 10 mg/kg, route oral; conditions: plasma
# In short: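 Male Sprague–Dawley rats, 6 weeks old, fasted 18 h, 3–4 per group. Oral dose 10 mg/5 ml/kg in 0.5% methylcellulose. Blood (0.4 ml) drawn at 0.25, 0.5, 1, 2 and 6 h. Plasma held at −20 °C, drug measured by LC/MS/MS, and PK parameters derived by non-compartmental analysis.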
# [7] = organism: Mus musculus; conditions: in vivo, 5 mg/kg
# [8] = organism: Mus musculus; conditions: in vivo, 10 mg/kg
# [9] = in vivo; conditions: BALB/c, mouse, 5 mg/kg
# [10] = in vivo; conditions: BALB/c, mouse, plasma, iv, 10 mg/kg
# [11] = in vivo; conditions: Sprague-Dawley, rat, 10 mg/kg
# [12] = in vivo; conditions: Sprague-Dawley, rat, blood, 10 mg/kg
# [13] = in vivo; conditions: Sprague-Dawley, rat, plasma, iv, 10 mg/kg
# [14] = in vivo; conditions: Sprague-Dawley, rat, plasma, 10 mg/kg
# [15] = in vivo; conditions: Sprague-Dawley, rat, 10 mg/kg; remark: listed apart in the source
# [16] = test system: Rattus norvegicus; assay: Cmax in Sprague-Dawley rat at 10 mg/kg, iv; conditions: in vivo
# [17] = AUC in BALB/c mouse at 10 mg/kg, po; assay type: ADME, organism-based; design: dose 10 mg/kg, route oral; conditions: plasma
# [18] = test system: Mus musculus; assay: Cmax in BALB/c mouse at 10 mg/kg, po after 15 mins; assay type: ADME, organism-based; design: dose 10 mg/kg, route oral; conditions: in vivo
# In short: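 Female BALB/c mice, 8 weeks old, 4 per group. Dosed orally at 10 mg/1 ml/kg in 0.5% CMC. Drug level estimated by adding serum (0.01–10% final) to a Eu-VCAM-1/Fc binding assay on CHO-K1 cells expressing human VLA-4.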
# [19] = AUC in Beagle dog at 1 mg/kg, po; assay type: ADME, organism-based, Canis lupus familiaris; design: dose 1 mg/kg, route oral; conditions: plasma
# [20] = organism: Rattus norvegicus; conditions: in vivo, 10 mg/kg
# [21] = organism: Canis familiaris; conditions: dog, in vivo, po, 1 mg/kg
# [22] = organism: Canis familiaris; conditions: dog, in vivo, po, 1 mg/kg; remark: listed apart in the source
# [23] = in vivo; conditions: BALB/c, mouse, 5 mg/kg; remark: listed apart in the source
# [24] = in vivo; conditions: BALB/c, mouse, plasma, 10 mg/kg
# [25] = in vivo; conditions: BALB/c, mouse, 10 mg/kg
# [26] = in vivo; conditions: beagle, dog, po, 2 mg/kg
# [27] = in vivo; conditions: beagle, dog, 1 mg/kg
# [28] = in vivo; conditions: beagle, dog, plasma, iv, 1 mg/kg
compound,measurement,setting,value
O=C(Nc1ccc(CC(=O)N2C[C@@H](F)C[C@H]2COc2ccc(C(=O)O)cc2)cc1Cl)Nc1ccccc1Br,concentration at […],[1],2160 ng/mL
same,logD,[2],2.34
COc1cc(CC(=O)N2C[C@@H](F)C[C@H]2COc2ccc(C(=O)O)cc2)ccc1NC(=O)Nc1ccccc1Cl,concentration at 0.5 h,[3],142 ng/mL
same,logD,[2],1.87
O=C(Nc1ccccc1Cl)Nc1ccc(CC(=O)N2C[C@@H](F)C[C@H]2COc2ccc(C(=O)O)cc2)cc1Br,concentration at […],[1],1880 ng/mL
same,logD,[2],2.17
Cc1cc(CC(=O)N2C[C@@H](F)C[C@H]2COc2ccc(C(=O)O)cc2)ccc1NC(=O)Nc1ccccc1Br,AUC,[4],1095 ng·h/mL
same,Cmax,[5],391 ng/mL
same,AUC,[6],5230 ng·h/mL
same,MRT,[7],2.3 h
same,Vdss,[8],0.67 L/kg
same,concentration at […],[1],693 ng/mL
same,bioavailability,[9],21%
same,AUC,[10],5260 ng·h/mL
same,bioavailability,[11],34%
same,MRT,[12],2 h
same,AUC,[13],15600 ng·h/mL
same,clearance,[14],11.3 mL/min/kg
same,Vd,[15],0.29 L/kg
same,logD,[2],1.64
same,Cmax,[16],6700 ng/mL
Cc1ccccc1NC(=O)Nc1ccc(CC(=O)N2C[C@@H](F)C[C@H]2COc2ccc(C(=O)O)cc2)cc1C,concentration at […],[1],368 ng/mL
same,logD,[2],1.09
Cc1ccccc1NC(=O)Nc1ccc(CC(=O)N2C[C@@H](F)C[C@H]2COc2ccc(C(=O)O)cc2)cc1Cl,AUC,[17],2540 ng·h/mL
same,Cmax,[18],2250 ng/mL
same,AUC,[6],11500 ng·h/mL
same,AUC,[19],3120 ng·h/mL
same,clearance,[20],5.2 mL/min/kg
same,Cmax,[21],2370 ng/mL
same,Vdss,[22],0.14 L/kg
same,concentration at […],[1],3660 ng/mL
same,bioavailability,[9],28%
same,MRT,[23],1.2 h
same,AUC,[10],8900 ng·h/mL
same,clearance,[24],18.5 mL/min/kg
same,Vd,[25],0.33 L/kg
same,bioavailability,[11],36%
same,MRT,[12],1.7 h
same,AUC,[13],31900 ng·h/mL
same,Vd,[15],0.24 L/kg
same,bioavailability,[26],55%
same,MRT,[27],1.6 h
same,AUC,[28],5680 ng·h/mL
same,logD,[2],1.61
same,Cmax,[16],13000 ng/mL
Cc1cc(CC(=O)N2C[C@@H](F)C[C@H]2COc2ccc(C(=O)O)cc2)ccc1NC(=O)Nc1ccccc1Cl,concentration at […],[1],472 ng/mL
same,logD,[2],1.69
